{"source": "paper PMC3712287", "about": "(Journal of neuroimmunology, 2010)", "key": {"[1]": {"test_system": "LAD2 mast cells", "experiment": "Degranulation assay", "type": "cell-based, human"}, "[2]": {"test_system": "FcεRI expression by LAD2 mast cells", "experiment": "FcεRI surface expression by flow cytometry, LAD2 mast cells", "type": "cell-based, human", "settings": "for Effect of antagonist on SP-mediated downregulation of FcεRI: LAD2, antagonist 0.1 μM 30 min pretreatment"}, "[3]": {"test_system": "LAD2 mast cells", "settings": "ref Kulka et al., 2008; cited from earlier work"}, "[4]": {"test_system": "CysLT production by LAD2 mast cells", "experiment": "ELISA for CysLT production", "type": "cell-based, human", "settings": "for Effect of SP on CysLT production: LAD2, SP 10 μg/ml, anti-IgE 3 h"}, "[5]": {"test_system": "IgE binding by LAD2 mast cells", "experiment": "Cell surface IgE binding by flow cytometry", "type": "cell-based, human", "settings": "SP 24 h, sensitized with IgE 1-100 ng/ml 30 min, anti-IgE FITC, n=5", "procedure,_shortened": "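LAD2 human mast cells (StemPro-34 SFM, 10 ng/ml SCF) were incubated 24 h with SP, then sensitized for 30 min with IgE at 1-100 ng/ml. Bound IgE was stained with anti-IgE-FITC (5 μg/ml) for 30 min on ice and read by flow cytometry as MFI.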"}, "[6]": {"test_system": "human mast cells"}, "[7]": {"test_system": "FcεRI α, β and γ subunit mRNA in LAD2 mast cells", "experiment": "Quantitative real-time PCR of FcεRI α, β and γ subunit mRNA", "type": "cell-based, human", "settings": "LAD2, 1 μg/ml SP, after at least 8 h of incubation, vs untreated control, n=3", "procedure,_shortened": "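LAD2 cells received 1 μg/ml SP or PBS for varying times. Total RNA was column-isolated, and 5 μg was reverse-transcribed with random hexamers. Real-time PCR used 50 ng cDNA per reaction, run in triplicate for 40 cycles. Subunit mRNA was normalized to GAPDH and expressed as percent of PBS-treated cells at each time point. n=3.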"}, "[8]": {"test_system": "mast cell tryptase", "experiment": "Tryptase activity assay", "type": "biochemical, human", "settings": "supernatants of SP-activated LAD2, BAPNA substrate, n=3", "procedure,_shortened": "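Washed LAD2 cells were left untreated or activated with SP (1 μg/ml) for 3 h. Cell-free supernatants were exposed to SBTI for 30 min, then mixed with 0.8 mM BAPNA solution in 0.1 M Tris/1 M glycerol, pH 7.8, and incubated 4 h at 37 °C. Nitroaniline was read at 410 nm. Activity was expressed relative to supernatants from SP-stimulated cells without inhibitor. n=3.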"}}, "note": "“Also recorded” adds a separate entry of the source. Read-outs that look alike come from different tables or passages of the source.", "data": [{"molecule": "O=C(O)CN(CCN(CC(=O)O)CC(=O)O)CC(=O)O", "note": "[EDTA]", "values": [{"measurement": "Effect on SP-induced degranulation", "setting": "[1]", "result": "blocked SP-induced degranulation"}, {"measurement": "Effect on SP-mediated downregulation of FcεRI", "setting": "[2]", "result": "blocked the SP-mediated downregulation of FcεRI"}]}, {"molecule": "Pertussis toxin", "values": [{"measurement": "Effect on SP-mediated downregulation of FcεRI", "setting": "[2]; Pertussis toxin pretreatment 2 h, then 1 μg/ml SP 24 h, n=3", "result": "selectively blocked SP-mediated downregulation of FcεRI"}]}, {"molecule": "SP(4–11) [SP(4–11) [D-Pro4 D-Trp7.9]]", "values": [{"measurement": "Concentration that blocked the SP-mediated downregulation of FcεRI expression", "setting": "[2]; LAD2, 30 min pretreatment, then 1 μg/ml SP 24 h", "result": 0.1, "unit": "µM"}, {"measurement": "Effect of antagonist on SP-mediated downregulation of FcεRI", "setting": "[2]; then 1 μg/ml SP 24 h", "result": "blocked SP-mediated downregulation of FcεRI expression"}, {"measurement": "Concentration at which SP(4–11) abrogated the SP effect on FcεRI expression", "setting": "[2]; discussion statement", "result": 1, "unit": "µg/mL"}]}, {"molecule": "spantide I", "values": [{"measurement": "Effect of antagonist on SP-mediated downregulation of FcεRI", "setting": "[2]; then 1 μg/ml SP 24 h", "result": "did not have any effect"}, {"measurement": "Effect on SP-mediated degranulation in mast cells", "setting": "[3]", "result": "fails to inhibit SP-mediated degranulation"}]}, {"molecule": "substance P [SP]", "values": [{"measurement": "Lowest SP concentration leading to clear down-regulation of FcεRI", "setting": "[2]; LAD2 (discussion statement)", "result": 1, "unit": "µM"}, {"measurement": "Time within which SP reduced IgE receptors", "setting": "[2]; LAD2 (discussion statement)", "result": "≤ 30", "unit": "min"}, {"measurement": "Downregulation of FcεRI expression", "setting": "[2]; LAD2, 1 μg/ml SP, 24 h", "result": "approximately 30%"}, {"measurement": "Reduction of FcεRI expression", "setting": "[2]; LAD2, 10 μg/ml SP (highest concentration tested), 24 h", "result": "~70", "unit": "%"}, {"measurement": "Reduction in FcεRI protein expression compared to untreated cells", "setting": "[2]; LAD2, 10 μg/ml SP, 2 h", "result": 50, "unit": "%"}, {"measurement": "IC50 of SP for downregulation of FcεRI surface expression", "setting": "[2]; LAD2, in the absence of IgE, SP 24 h, flow cytometry, n=3", "result": 5.2, "unit": "µg/mL"}, {"measurement": "Effect of SP on CysLT production", "setting": "[4]; sensitized with 50 ng/ml IgE", "result": "significantly inhibited CysLT production"}, {"measurement": "Effect of SP on CysLT production", "setting": "[4]; sensitized with 100 ng/ml IgE", "result": "did not significantly affect CysLT production"}, {"measurement": "Effect of SP pretreatment on IgE/anti-IgE-induced CysLT production", "setting": "[4]; LAD2, SP 24 h, sensitized with IgE, activated with anti-IgE 3 h, ELISA, n=3", "result": "significantly less CysLT"}, {"measurement": "Direct activation of CysLT production", "setting": "[4]; mast cells, SP alone", "result": "does not activate mast cells to produce cysteinyl leukotrienes"}, {"measurement": "IgE binding of SP-treated LAD2 vs untreated controls", "setting": "[5]", "result": "bound less IgE"}, {"measurement": "Effect on mast cell viability", "setting": "[6]", "result": "no effect on mast cell viability"}, {"measurement": "Effect on expression of FcεRI α, β and γ subunit mRNA", "setting": "[7]", "result": "significantly inhibited"}]}, {"molecule": "vasoactive intestinal peptide [VIP]", "values": [{"measurement": "Effect on mast cell viability", "setting": "[6]", "result": "no effect on mast cell viability"}]}, {"molecule": "soybean trypsin inhibitor (protein, UniProt P01070 25-205, looked up) Trypsin inhibitor A: DFVLDNEGNPLENGGTYYILSDITAFGGIRAAPTGNERCPLTVVQSRNELDKGIGTIISSPYRIRFIAEGHPLSLKFDSFAVIMLCVGIPTEWSVVEDLPEGPAVKIGENKDAMDGWFRLERVSDDEFNNYKLVFCPQQAEDDKCGDIGISIDHDDGTRRLVVSKNKPLVVQFQKLDKESL", "values": [{"measurement": "Effect on SP-induced degranulation", "setting": "[1]; LAD2, pretreatment before activation with SP, β-hexosaminidase release", "result": "did not affect LAD2 cell degranulation"}, {"measurement": "Effect on SP-mediated downregulation of FcεRI", "setting": "[2]; LAD2, 100 μg/ml SBTI five minutes prior to 1 or 10 μg/ml SP, 24 h", "result": "did not affect SP-mediated downregulation of FcεRI"}, {"measurement": "Effect on activity of tryptase released by SP activation", "setting": "[8]", "result": "able to block the activity of tryptase; also recorded: completely blocked the proteolytic activity of tryptase"}]}]}
